Results on one molecule are retold here after ChEMBL document CHEMBL1156525, “A small-molecule therapeutic lead for Huntington's disease: preclinical pharmacology and efficacy of C2-8 in the R6/2 transgenic mouse” (Proc Natl Acad Sci U S A, 2007).

One series deals with T1, Adenosine receptor A3 (Homo sapiens, UniProt P0DMS8).
T1 sequence (P0DMS8 whole entry): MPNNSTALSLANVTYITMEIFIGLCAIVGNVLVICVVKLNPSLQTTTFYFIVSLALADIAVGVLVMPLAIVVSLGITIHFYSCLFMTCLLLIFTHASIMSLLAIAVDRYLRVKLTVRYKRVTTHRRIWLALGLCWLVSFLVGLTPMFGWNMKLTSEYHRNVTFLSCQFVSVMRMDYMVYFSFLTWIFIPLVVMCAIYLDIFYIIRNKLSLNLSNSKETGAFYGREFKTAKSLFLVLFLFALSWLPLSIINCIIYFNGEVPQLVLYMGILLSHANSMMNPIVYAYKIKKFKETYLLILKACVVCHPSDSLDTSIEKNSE
The series is described as follows: Inhibition of adenosine A3 receptor. The procedure, abridged:
(§1)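 Screened against a panel of 60 receptors, ion channels and transporters expressed in mammalian brain. Receptor-binding profile reported as IC50.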

The nature of series [1]: Lipophilicity, log P of the compound. Type of series: physicochemical. Conditions: octanol/water.
A short description of series [2]: Drug level in mouse cerebral cortex at 50 mg/kg, po administered for 5 days after 5 hrs. Type of series: ADME, organism-based. The arrangement: dose 50 mg/kg, route oral. Conditions: read-out: Drug uptake. The procedure, abridged: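 Wild-type mice (n = 5) given 50 mg/kg by oral gavage as a suspension for 5 days. Killed 5 h after the last dose. Cortex (20–30 mg) sonicated in acetonitrile/0.4% acetic acid at −10°C, centrifuged, and the supernatant dried and reconstituted in mobile phase. Analysed by LC electrochemical array against a 0.8 μg/ml standard.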

Series [3] is described as follows: Plasma half life in po dosed mouse. Type of series: ADME, organism-based. The procedure, abridged:
(§2)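 Wild-type mice given single oral doses of 5, 10, 25 or 50 mg/kg. Plasma and brain sampled at 1, 4 and 8 h after dosing, and also at 16 and 24 h. Drug measured by HPLC/MS. n = 5; SD. Half-lives derived from the concentration–time course.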

A short description of series [4]: Half life in po dosed mouse brain. It counts as ADME, organism-based. The procedure, abridged:
as §2

The subject of the next series is Brain. The series is described as follows: Drug concentration in mouse brain at 10 mg/kg, po after 16 hrs. It counts as ADME, organism-based. The arrangement: dose 10 mg/kg, route oral. Conditions: in vivo. The procedure, abridged:
as §2

Another series concerns Plasma. The series is described as follows: Drug concentration in mouse plasma at 25 mg/kg, po after 24 hrs. Type of series: ADME, organism-based. Set-up: dose 25 mg/kg, route oral. Conditions: in vivo. The procedure, abridged: as §2
For series [5], the system named is Mus musculus. Description: Toxicity in R6/2 mouse assessed as effect on body weight at 50 mg/kg/12 hrs for 4 weeks. To be noted: in vivo. Type of series: organism-based. The procedure, abridged: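 Chronic tolerability study in adult R6/2 mice, n = 10 per group, dosed with 50, 100 or 200 mg/kg/12 h for 4 weeks by oral gavage. Body weight recorded weekly at the same time of day.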

The test system of series [6] is Mus musculus. The series is described as follows: Toxicity in R6/2 mouse assessed as effect on body weight at 100 mg/kg/12 hrs for 4 weeks. To be noted: in vivo. Type of series: organism-based. The procedure, abridged: (§3)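 Chronic tolerability study in adult female R6/2 mice (back-crossed onto C57BL/6 × CBA F1), n = 10 per group. Oral gavage twice daily at 50, 100 or 200 mg/kg/12 h for 4 weeks, given as a suspension made fresh daily. Body weight was recorded weekly at the same time of day.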

For series [7], the system named is Mus musculus. The series is described as follows: Toxicity in R6/2 mouse assessed as body weight at 200 mg/kg/12 hrs for 4 weeks. Conditions: in vivo. Type of series: organism-based. The procedure, abridged:
as §3

Series [8] deals with Mus musculus. The series is described as follows: Toxicity in R6/2 mouse assessed as survival at 100 mg/kg/12 hrs for 4 weeks. Type of series: organism-based. Conditions: in vivo.
In series [9] the test system is Mus musculus. Description: Toxicity in R6/2 mouse assessed as survival at 200 mg/kg/12 hrs for 4 weeks. To be noted: in vivo. Type of series: organism-based.
Series [10] deals with Sodium-dependent dopamine transporter (Homo sapiens, UniProt Q01959). Description: Inhibition of DAT. The procedure, abridged:
as §1

The species named for series [11] is Mus musculus. Description: Reduction of decrease in motor dysfunction in R6/2 mouse assessed as increase in latency to fall at 8 weeks of age by rotarod test. Type of series: functional. The arrangement: scale not given: the % may be the effect or the level left. The procedure, abridged:
(§4)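 R6/2 mice dosed orally at 0, 100 or 200 mg/kg/12 h from 24 days of age until death. Rotarod latency to fall tested at 5, 8 and 11 weeks of age. n = 15; geometric mean ± 95% CI; mixed-model analysis.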
On the technique in general: The rotarod test checks motor coordination on a turning rod.

For series [12], the species on record is Mus musculus. The series is described as follows: Reduction of decrease in motor dysfunction in R6/2 mouse assessed as increase in latency to fall at 11 weeks of age by rotarod test. Type of series: functional. The arrangement: scale not given: the % may be the effect or the level left. The procedure, abridged:
as §4

Series [13] relates to Mus musculus. The series is described as follows: Reduction of decrease in motor dysfunction in R6/2 mouse assessed as improvement in wire-hang endurance at 100 mg/kg/12 hrs after 12.5 weeks. Type of series: functional, organism-based. The procedure, abridged: (§5)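 Female R6/2 mice dosed by oral gavage at 0, 100 or 200 mg/kg/12 h from 24 days of age. Wire-hang endurance tested at 9.5 and 12.5 weeks: mouse placed on horizontal wire mesh, mesh gently inverted, and time hanging recorded. Three trials per day on three consecutive days, averaged. n = 15; geometric mean ± 95% CI; mixed-model analysis.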

The species entered for series [14] is Mus musculus. The series is described as follows: Reduction of decrease in motor dysfunction in R6/2 mouse assessed as improvement in wire-hang endurance after 9.5 weeks. Type of series: organism-based. To be noted: in vivo, 1596 h. The procedure, abridged:
as §5

The test system of series [15] is Mus musculus. The series is described as follows: Decrease in neuronal atrophy in R6/2 mouse assessed as striatal neuronal cell body volume at 200 mg/kg relative to control. Set-up: scale not given: the % may be the effect or the level left. Type of series: functional. The procedure, abridged: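 Female R6/2 mice given oral gavage twice daily from 3 weeks of age until death or kill. Perfused at 90 days with 2% paraformaldehyde. Every eighth 50 μm thionin-stained section used; striatal neuronal cell body volume estimated stereologically by the nucleator method. n = 10; mean ± SEM; ANOVA versus placebo-treated R6/2 mice.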

The test system of series [16] is Mus musculus. Description: Decrease in striatal nuclear aggregate volume in R6/2 mouse at 200 mg/kg by nucleator method. Type of series: functional. Set-up: scale not given: the % may be the effect or the level left. The procedure, abridged:
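R6/2 mice dosed orally twice daily from 3 weeks of age, perfusion-fixed at 90 days. Floating forebrain sections at the anterior commissure crossing were stained with EM48 (1:2,000) for 2 days, then biotinylated secondary antibody and ABC development. Intranuclear aggregate volume in the striatum measured by the nucleator method. Compared with vehicle-treated R6/2 mice.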

Series [17] is described as follows: Inhibition of opioid receptor. The procedure, abridged: as §1
The next series has as its system PC-12. The series is described as follows: Inhibition of polyQ aggregation in rat PC12 cells. It counts as functional, cell-based.

Structures are written as SMILES. Calls of active or inactive are those of the source. The rule behind the calls is not given here.

Sodium-dependent dopamine transporter, sequence (Q01959 whole entry): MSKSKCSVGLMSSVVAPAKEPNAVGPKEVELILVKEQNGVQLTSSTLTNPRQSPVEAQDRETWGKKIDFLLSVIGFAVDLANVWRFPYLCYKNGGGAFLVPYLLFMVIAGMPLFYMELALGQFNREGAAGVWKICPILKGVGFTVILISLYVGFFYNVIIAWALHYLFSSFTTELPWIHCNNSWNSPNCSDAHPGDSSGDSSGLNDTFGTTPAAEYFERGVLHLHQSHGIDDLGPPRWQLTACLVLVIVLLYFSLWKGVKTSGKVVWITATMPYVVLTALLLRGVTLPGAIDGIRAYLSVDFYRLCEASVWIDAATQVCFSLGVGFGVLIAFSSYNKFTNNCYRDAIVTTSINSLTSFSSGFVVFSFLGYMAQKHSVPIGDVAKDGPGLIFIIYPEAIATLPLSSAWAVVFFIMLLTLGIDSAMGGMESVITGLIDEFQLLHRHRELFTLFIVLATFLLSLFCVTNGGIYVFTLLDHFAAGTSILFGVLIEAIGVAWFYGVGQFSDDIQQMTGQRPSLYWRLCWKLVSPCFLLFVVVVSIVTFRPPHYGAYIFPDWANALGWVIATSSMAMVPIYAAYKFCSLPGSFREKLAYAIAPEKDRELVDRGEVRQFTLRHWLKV

For orientation: IC50 means the midpoint of a concentration-inhibition curve. Usually logP stands for a log measure of how a compound divides between an organic and an aqueous phase. For orientation: half-life means how long it takes for the measured level to halve. As to `O=C(Nc1ccc(Br)cc1)c1cccc(S(=O)(=O)Nc2ccc(Br)cc2)c1`, the IC50 against Adenosine receptor A3 came to 5.76 µM; in series [10], 1.7 µM; in [17], 2.79 µM; in the series on PC-12 it was 0.05 µM. Besides, in series [1], the logP was 5.2. Besides, the concentration at 5 h in [2] came to 25 µM. Moreover, the results for the half-life in series [3] and in series [4] were 1.5 h and 1.6 h, respectively. In the series with Brain, the Drug uptake is less than 15 pmol/g. This molecule returned a Cp in the series on Plasma of less than 3 pmol/g. The Activity result with Mus musculus [5] is listed as “Non-toxic”; with Mus musculus [6], “Non-toxic”; in the series with Mus musculus [7], “Non-toxic”; in the series on Mus musculus [8] it was “Non-toxic”; in the series on Mus musculus [9], “Non-toxic”; in the series listed under Mus musculus [11], 37%. Also, the Activity in the series filed under Mus musculus [12] was 43%; in the series filed under Mus musculus [14], “Active”; with Mus musculus [15], 20%; in the series on Mus musculus [16], 35%. In addition, in the series with Mus musculus [13], the outcome was Active.
